Experiments:
[1] = tested on: SF-539; test: Growth inhibition of human SF539 cells after 48 hrs by sulforhodamine B assay; type: functional; conditions: SF-539, 48 h; for CC50: read-out: LC50 (the source's name)
Summary of the method: (§1)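 NCI 60-cell-line panel. Cells were grown in medium with 5% fetal calf serum and 2 mM L-glutamine, then preincubated 24 h in plates. Compounds were added from DMSO at five 10-fold concentrations from 100 to 0.01 µM and left on cells continuously for 48 h. Cell growth was read by sulforhodamine B protein stain. GI50 is the concentration that halves net protein increase relative to control cells.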

[2] = tested on: M14; test: Growth inhibition of human M14 cells after 48 hrs by sulforhodamine B assay; type: functional; conditions: M14, 48 h; for CC50: read-out: LC50 (the source's name)
Summary of the method: (§2)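 NCI 60-cell-line panel grown in RPMI-type medium with 5% fetal calf serum and 2 mM L-glutamine. Cells preincubated 24 h, then exposed continuously for 48 h to compound in DMSO at 10^-4 to 10^-8 M (five 10-fold levels). Growth read by SRB protein stain. GI50 is the concentration giving a 50% reduction in net protein increase relative to control cells.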

[3] = tested on: TK-10; test: Growth inhibition of human TK10 cells assessed as cell growth at 10 uM after 48 hrs by sulforhodamine B assay; type: functional; conditions: TK-10, 48 h, read-out: Activity
Summary of the method: (§3)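 Single-dose NCI screen. Tumor lines were cultured in medium with 5% fetal calf serum and 2 mM L-glutamine, preincubated 24 h, then given compound in DMSO. After 48 h continuous exposure, cell growth was estimated by sulforhodamine B protein assay.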

[4] = tested on: OVCAR-3; test: Growth inhibition of human OVCAR3 cells after 48 hrs by sulforhodamine B assay; type: functional; conditions: OVCAR-3, 48 h; summary of the method: as §1
[5] = tested on: OVCAR-5; test: Growth inhibition of human OVCAR5 cells assessed as cell growth at 10 uM after 48 hrs by sulforhodamine B assay; type: functional; conditions: OVCAR-5, 48 h, read-out: Activity
[6] = tested on: CCRF-CEM; test: Growth inhibition of human CCRF-CEM cells after 48 hrs by sulforhodamine B assay; type: functional, cell-based; summary of the method: as §2
[7] = tested on: SNB-75; test: Growth inhibition of human SNB75 cells assessed as cell growth at 10 uM after 48 hrs by sulforhodamine B assay; type: functional; conditions: SNB-75, 48 h, read-out: Activity
[8] = Growth inhibition of human EKVX cells assessed as cell growth at 10 uM after 48 hrs by sulforhodamine B assay; type: functional; conditions: read-out: Activity
[9] = tested on: SW-620; test: Growth inhibition of human SW620 cells assessed as cell growth at 10 uM after 48 hrs by sulforhodamine B assay; type: functional; conditions: SW-620, 48 h, read-out: Activity; summary of the method: as §3
[10] = tested on: OVCAR-4; test: Growth inhibition of human OVCAR4 cells after 48 hrs by sulforhodamine B assay; type: functional; conditions: OVCAR-4, 48 h; summary of the method: as §1
[11] = tested on: K562; test: Growth inhibition of human K562 cells after 48 hrs by sulforhodamine B assay; type: functional; conditions: K562, 48 h; for CC50: read-out: LC50 (the source's name); summary of the method: as §2
[12] = tested on: RXF 393; test: Growth inhibition of human RXF393 cells after 48 hrs by sulforhodamine B assay; type: functional; conditions: RXF 393, 48 h; summary of the method: as §1
[13] = tested on: HL-60(TB); test: Growth inhibition of human HL-60(TB) cells after 48 hrs by sulforhodamine B assay; type: functional; conditions: HL-60, 48 h; for CC50: read-out: LC50 (the source's name)
Summary of the method: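 Part of the NCI 60-cell-line panel. Cells were grown in 1640 medium with 5% fetal calf serum and 2 mM L-glutamine, then preincubated 24 h before compound was added. Compounds in DMSO were tested at five concentrations (100, 10, 1, 0.1, 0.01 µM) with 48 h continuous exposure. Read-out was SRB protein staining; GI50 is the concentration halving the net protein increase versus control.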

[14] = tested on: HOP-92; test: Growth inhibition of human HOP92 cells after 48 hrs by sulforhodamine B assay; type: functional; conditions: HOP-92, 48 h; for CC50: read-out: LC50 (the source's name); summary of the method: as §2
[15] = tested on: SK-MEL-5; test: Growth inhibition of human SK-MEL-5 cells after 48 hrs by sulforhodamine B assay; type: functional; conditions: SK-MEL-5, 48 h; summary of the method: as §1
[16] = tested on: UO-31; test: Growth inhibition of human UO31 cells assessed as cell growth at 10 uM after 48 hrs by sulforhodamine B assay; type: functional; conditions: UO-31, 48 h, read-out: Activity; summary of the method: as §3
[17] = tested on: NCI-H460; test: Growth inhibition of human NCI-H460 cells assessed as cell growth at 10 uM after 48 hrs by sulforhodamine B assay; type: functional; conditions: NCI-H460, 48 h, read-out: Activity
[18] = tested on: T47D; test: Growth inhibition of human T47D cells after 48 hrs by sulforhodamine B assay; type: functional
Summary of the method: (§4)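 NCI 60-line panel. Cells were grown in medium with 5% fetal calf serum and 2 mM L-glutamine and preincubated 24 h in plates. Compound in DMSO was added at 10^-4 to 10^-8 M (five 10-fold levels), with continuous exposure for 48 h. Growth was read by SRB protein staining. GI50 is the concentration giving 50% reduction in net protein increase versus control cells.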

[19] = tested on: UO-31; test: Growth inhibition of human UO31 cells after 48 hrs by sulforhodamine B assay; type: functional; conditions: UO-31, 48 h; summary of the method: as §4
[20] = tested on: NCI-H23; test: Growth inhibition of human NCI-H23 cells assessed as cell growth at 10 uM after 48 hrs by sulforhodamine B assay; type: functional; conditions: NCI-H23, 48 h, read-out: Activity
[21] = tested on: UACC-62; test: Growth inhibition of human UACC62 cells after 48 hrs by sulforhodamine B assay; type: functional; conditions: UACC-62, 48 h; summary of the method: as §4
[22] = tested on: DU-145; test: Growth inhibition of human DU145 cells assessed as cell growth at 10 uM after 48 hrs by sulforhodamine B assay; type: functional; conditions: DU-145, 48 h, read-out: Activity
[23] = tested on: OVCAR-8; test: Growth inhibition of human OVCAR8 cells after 48 hrs by sulforhodamine B assay; type: functional; conditions: OVCAR-8, 48 h; summary of the method: as §1
[24] = tested on: SK-MEL-28; test: Growth inhibition of human SK-MEL-28 cells assessed as cell growth at 10 uM after 48 hrs by sulforhodamine B assay; type: functional; conditions: SK-MEL-28, 48 h, read-out: Activity
[25] = tested on: MDA-MB-468; test: Growth inhibition of human MDA-MB-468 cells assessed as cell growth at 10 uM after 48 hrs by sulforhodamine B assay; type: functional; conditions: MDA-MB-468, 48 h, read-out: Activity
[26] = tested on: HCT-15; test: Growth inhibition of human HCT15 cells assessed as cell growth at 10 uM after 48 hrs by sulforhodamine B assay; type: functional; conditions: HCT-15, 48 h, read-out: Activity
[27] = tested on: SNB-19; test: Growth inhibition of human SNB19 cells assessed as cell growth at 10 uM after 48 hrs by sulforhodamine B assay; type: functional; conditions: SNB-19, 48 h, read-out: Activity

Cc1cc(O)ccc1C1=NN(c2ccc(S(C)(=O)=O)cc2)C(=O)CC1
GI50 [1]: 13.2 µM
TGI [1]: > 100 µM
CC50 [1]: > 100 µM
GI50 [2]: 3.85 µM
TGI [2]: > 100 µM
CC50 [2]: > 100 µM
growth at 10 µM [3]: 105%
GI50 [4]: 3.41 µM
LC50 (lethal concentration, 50% net cell kill) [4]: > 100 µM
TGI [4]: 9.44 µM
growth at 10 µM [5]: 98%
GI50 [6]: 9.09 µM
TGI [6]: > 100 µM
CC50 ([6]; read-out: LC50 (the source's name)): > 100 µM
growth at 10 µM [7]: 75.2%
growth at 10 µM [8]: 72.2%
growth at 10 µM [9]: 46.6%
GI50 [10]: 76.9 µM
LC50 [10]: > 100 µM
TGI [10]: > 100 µM
GI50 [11]: 3.74 µM
TGI [11]: > 100 µM
CC50 [11]: > 100 µM
GI50 [12]: 12.8 µM
LC50 (50% lethal concentration) [12]: > 100 µM
TGI [12]: > 100 µM
GI50 [13]: 3.52 µM
TGI [13]: 48.4 µM
CC50 [13]: > 100 µM
GI50 [14]: 6.49 µM
TGI [14]: > 100 µM
CC50 [14]: > 100 µM
GI50 [15]: 5.49 µM
LC50 [15]: > 100 µM
TGI [15]: > 100 µM
growth at 10 µM [16]: 48.8%
growth at 10 µM [17]: 73.1%
GI50 [18]: 20.2 µM
LC50 [18]: > 100 µM
TGI [18]: > 100 µM
GI50 [19]: 14.8 µM
LC50 (concentration killing 50% of cells) [19]: > 100 µM
TGI [19]: > 100 µM
growth at 10 µM [20]: 32.9%
GI50 [21]: 4 µM
LC50 (50% net cell kill concentration) [21]: > 100 µM
TGI [21]: > 100 µM
growth at 10 µM [22]: 92.2%
GI50 [23]: 12.3 µM
LC50 [23]: > 100 µM
TGI [23]: > 100 µM
growth at 10 µM [24]: 81.2%
growth at 10 µM [25]: 103%
growth at 10 µM [26]: 44.9%
growth at 10 µM [27]: 78.2%

Cc1ccc(C2=NN(c3ccc(S(C)(=O)=O)cc3)C(=O)CC2)cc1
GI50 [1]: 1.02 µM
TGI [1]: 17.4 µM
CC50 [1]: > 100 µM
GI50 [2]: 0.38 µM
TGI [2]: > 100 µM
CC50 [2]: > 100 µM
growth at 10 µM [3]: 67%
GI50 [4]: 0.36 µM
LC50 (lethal concentration, 50% net cell kill) [4]: > 100 µM
TGI [4]: 3.33 µM
growth at 10 µM [5]: 53.1%
GI50 [6]: 1.16 µM
IC50 [6]: > 100 µM
TGI [6]: > 100 µM
growth at 10 µM [7]: 8.1%
growth at 10 µM [9]: 8.58%
GI50 [10]: > 100 µM
LC50 [10]: > 100 µM
TGI [10]: > 100 µM
GI50 [11]: 0.37 µM
TGI [11]: > 100 µM
CC50 [11]: > 100 µM
GI50 [12]: 0.63 µM
LC50 (50% lethal concentration) [12]: > 100 µM
TGI [12]: 6.8 µM
GI50 [13]: 0.4 µM
TGI [13]: 2.58 µM
CC50 [13]: > 100 µM
GI50 [14]: 0.42 µM
TGI [14]: 8.3 µM
CC50 [14]: > 100 µM
GI50 [15]: 0.41 µM
LC50 [15]: > 100 µM
TGI [15]: > 100 µM
growth at 10 µM [16]: 41.1%
GI50 [18]: 2.08 µM
LC50 [18]: > 100 µM
TGI [18]: > 100 µM
GI50 [19]: 4.72 µM
LC50 (concentration killing 50% of cells) [19]: > 100 µM
TGI [19]: > 100 µM
growth at 10 µM [20]: -19.6%
GI50 [21]: 0.46 µM
LC50 (50% net cell kill concentration) [21]: > 100 µM
TGI [21]: > 100 µM
growth at 10 µM [22]: 6.77%
GI50 [23]: 0.74 µM
LC50 [23]: > 100 µM
TGI [23]: > 100 µM
growth at 10 µM [24]: 51.4%
growth at 10 µM [25]: 23.9%
growth at 10 µM [27]: 55%

Reference: ChEMBL document CHEMBL2417474, “Synthesis, antiproliferative and anti-inflammatory activities of some novel 6-aryl-2-(p-(methanesulfonyl)phenyl)-4,5-dihydropyridazi-3(2H)-ones” (Eur J Med Chem, 2013)
